Experimental data from ChEMBL document CHEMBL4725490, “Decreasing HepG2 Cytotoxicity by Lowering the Lipophilicity of Benzo[d]oxazolephosphinate Ester Utrophin Modulators” (ACS Med Chem Lett, 2020).
In brackets after ≈: the same amount, converted by molar mass. Activity calls are given as the source filed them. No cut-off for these calls is given here.

Assays:
[1] = Inhibition of firefly luciferase activity using ATP as substrate preincubated followed by substrate addition and measured after 15 mins by firefly luciferase reporter gene assay; design: species or system Photinus pyralis
In short: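 Biochemical counter-screen measuring direct inhibition of recombinant firefly luciferase enzyme activity, used to flag interference in the H2K reporter assay.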

[2] = Lipophilicity, log D of the compound at pH 7.4; settings: buffer
[3] = Kinetic aqueous solubility of the compound
[4] = Protein binding in mouse plasma
[5] = Apparent permeability across apical to basolateral side in human Caco2 cells; settings: Caco-2
[6] = Apparent permeability across basolateral to apical side in human Caco2 cells; settings: Caco-2
[7] = Half life in mouse hepatocyte; settings: hepatocytes
[8] = organism: Mus musculus; assay: Modulation activity of utrophin in dystrophic mouse muscle cells assessed increase in utrophin protein level by western blot analysis relative to control; settings: filed as modulator
In short: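 LUmdx dystrophic mouse muscle cells were treated with compound, and utrophin protein was quantified by Western blot. Values are fold increase in utrophin level.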

[9] = test system: HepG2; assay: Cytotoxicity against human HepG2 cells assessed as reduction in cell viability incubated for 40 hrs by cell titer glo assay; format: ADME, cell-based; settings: HepG2, 40 h
[10] = Intrinsic clearance in mouse hepatocyte; settings: hepatocytes

SMILES | IC50 [1] | logD [2] | solubility kinetic [3] [µM] | fraction unbound [4] | Papp A→B [5] [×10⁻⁶ cm/s] | Papp B→A [6] [×10⁻⁶ cm/s] | half-life [7] [min] | IC50 ([1]; read-out: IC50) [µM] | Activity [8] | IC50 [9] [µM] | PPB [4] [%] | CLH [10] [µL/min/10^6 cells]
CCP(=O)(OC)c1ccc2oc(-c3ccccc3OC(F)F)nc2c1 (stereo not given) | Not Active | 2.45 | 366 (≈ 134 µg/mL) | 0.03 | 18.8 | 15.7 | < 3 | – | – | – | – | –
CCP(=O)(OC)c1ccc2oc(-c3cccc(C(F)F)c3)nc2c1 (stereo not given) | – | 3.09 | > 250 | 0.06 | 14.2 | 10.1 | 20 | 2.48 | – | – | – | –
CCP(=O)(OC)c1ccc2oc(-c3ccnc(OC(F)F)c3)nc2c1 (stereo not given) | – | 2.2 | 733 (≈ 270 µg/mL) | 0.14 | 22.3 | 20.6 | > 240 | > 30 | Active | 200 | – | –
CCP(=O)(OC)c1ccc2nc(-c3ccc(C(F)F)cc3)oc2c1 (stereo not given) | Not Active | 2.98 | 556 (≈ 195 µg/mL) | 0.04 | – | – | – | – | Active | – | – | –
CCP(=O)(OC)c1ccc2oc(-c3cccc(OC(F)F)c3)nc2c1 (stereo not given) | – | – | – | – | 13.3 | 9.37 | 13 | > 30 | – | – | – | –
CCP(=O)(OC)c1ccc2oc(-c3cccnc3C(F)(F)F)nc2c1 (stereo not given) | Not Active | 2.2 | 854 (≈ 316 µg/mL) | 0.11 | – | – | 4 | – | – | – | – | –
CCP(=O)(OC)c1ccc2nc(-c3ccc(F)cc3C(F)F)oc2c1 (stereo not given) | Not Active | 3.59 | 469 (≈ 173 µg/mL) | 0.03 | 12.3 | 11.5 | 38 | – | – | – | – | –
CCP(=O)(OC)c1ccc2nc(-c3cccc(OC(F)F)c3)oc2c1 (stereo not given) | Not Active | 3.2 | 8.4 (≈ 3.09 µg/mL) | 0.04 | 18.1 | 15.9 | 37 | – | – | – | – | –
CCP(=O)(OC)c1ccc2oc(-c3ccnc(C(F)(F)F)c3)nc2c1 (stereo not given) | Not Active | – | – | – | 12.3 | 11 | > 240 | – | – | 200 | – | –
CCP(=O)(OC)c1ccc2oc(-c3ccc4c(c3)OC(F)(F)O4)nc2c1 (stereo not given) | – | 2.4 | 576 (≈ 220 µg/mL) | 0.02 | 12.7 | 11.7 | 154 | 23.6 | – | – | – | –
CCP(=O)(OC)c1ccc2oc(-c3ccc(C(F)F)cc3)nc2c1 (stereo not given) | Not Active | 3.06 | 530 (≈ 186 µg/mL) | 0.02 | – | – | – | – | – | – | – | –
CCP(=O)(OC)c1ccc2nc(-c3cncc(C(F)(F)F)c3)oc2c1 (stereo not given) | Not Active | 2.41 | 603 (≈ 223 µg/mL) | 0.2 | – | – | > 240 | – | – | – | – | –
CCP(=O)(OC)c1ccc2nc(-c3cncc(C(F)F)c3)oc2c1 (stereo not given) | Not Active | 2.08 | 487 (≈ 172 µg/mL) | 0.23 | – | – | > 240 | – | – | – | – | –
CCP(=O)(OC)c1ccc2oc(-c3cncc(C(F)F)c3)nc2c1 (stereo not given) | Not Active | 1.86 | 440 (≈ 155 µg/mL) | 0.26 | – | – | > 240 | – | – | – | – | –
CCP(=O)(OC)c1ccc2oc(-c3cccc(C(F)(F)F)c3)nc2c1 (stereo not given) | – | – | – | – | – | – | – | 12.1 | – | – | – | –
CCP(=O)(OC)c1ccc2oc(-c3ccc(F)cc3)nc2c1 (stereo not given) | – | 2.8 | 378 (≈ 121 µg/mL) | – | 18 | 15.7 | – | 0.115 | – | 200 | 95 | –
CCP(=O)(OC)c1ccc2oc(-c3cncc(C(F)(F)F)c3)nc2c1 (stereo not given) | Not Active | 2.44 | 477 (≈ 177 µg/mL) | 0.25 | – | – | > 240 | – | Active | – | – | –
CCP(=O)(OC)c1ccc2oc(-c3ccccc3C(F)F)nc2c1 (stereo not given) | – | 2.8 | > 250 | 0.03 | 16.2 | 11.2 | < 3 | 5.73 | – | – | – | –
CCP(=O)(OC)c1ccc2nc(-c3ccccc3C(F)F)oc2c1 (stereo not given) | Not Active | 3.33 | 446 (≈ 157 µg/mL) | 0.03 | – | – | < 3 | – | – | – | – | > 250
CCP(=O)(OC)c1ccc2nc(-c3ccnc(OC(F)F)c3)oc2c1 (stereo not given) | – | 2.6 | 834 (≈ 307 µg/mL) | 0.07 | 21.8 | 16.9 | > 240 | > 30 | – | – | – | –
CCP(=O)(OC)c1ccc2oc(-c3ccc(F)cc3C(F)F)nc2c1 (stereo not given) | Not Active | 3.4 | 518 (≈ 191 µg/mL) | 0.03 | – | – | 13 | – | – | – | – | –
CCP(=O)(OC)c1ccc2nc(-c3ccc4c(c3)OC(F)(F)O4)oc2c1 (stereo not given) | – | – | 574 (≈ 219 µg/mL) | 0.02 | 17.2 | 16.2 | 154 | > 30 | – | 68.9 | – | –
CCP(=O)(OC)c1ccc2nc(-c3cccnc3C(F)(F)F)oc2c1 (stereo not given) | Not Active | 1.98 | 699 (≈ 259 µg/mL) | 0.24 | – | – | 5 | – | – | – | – | –
CCP(=O)(OC)c1ccc2oc(-c3cccc(OC)c3)nc2c1 (stereo not given) | – | 3.19 | > 250 | 0.04 | 15.7 | 12.6 | < 3 | 0.088 | – | – | – | –
CCP(=O)(OC)c1ccc2oc(-c3ccc(OC)cc3)nc2c1 (stereo not given) | – | – | 265 (≈ 87.8 µg/mL) | – | 13.3 | 10.7 | – | 0.19 | – | 200 | – | –
